Four molecules from ChEMBL document CHEMBL1125745, “Unsaturated and carbocyclic nucleoside analogues: synthesis, antitumor, and antiviral activity” (J Med Chem, 1991) can be followed below.

Molecules are shown by their SMILES.

Assay [1] in a line: Inhibition of incorporation of labeled precursor into macromolecules of noninfected SC-1 cells with the compound at a concentration 300 uM determined against uridine. The class given is functional. A digest of the protocol: (§1)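 SC-1 cells seeded in 24-well trays at 1 × 10^4 cells/mL, incubated overnight at 37 °C, then exposed to analogue for 72 h at 37 °C. Labeled thymidine (2.5 µCi), [3H-5,6]uridine or [3H-4,5]leucine was added. After 4 h, cells were washed with cold PBS, lysed in 1% SDS/0.01 M EDTA/0.01 M Tris pH 7.7, and lysates were dried on GF/B filters. Result given as % of untreated incorporation.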

The species named for assay [2] is Mus musculus. In words: Cytotoxicity was evaluated. It counts as functional. A digest of the protocol:
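SC-1 cells (1 × 10^4 cells/mL) were seeded, incubated overnight at 37 °C, refed with EMEM-10 and given diluted analogue in triplicate for 72 h at 37 °C. Cells were trypsinized and counted in a Coulter counter. The mean of three wells gave percent of control count, and IC50 was calculated by linear regression.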

Assay [3] is filed under the species Mus musculus. In words: Concentration that reduces Rauscher murine leukemia virus titer by 50%. The class given is functional, organism-based. A digest of the protocol: (§2)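 SC-1 cells (1 × 10^4/well) were pretreated with polybrene, infected 2 h at 37 °C with F-MuLV or R-MuLV in EMEM-5 with 8 µg/mL polybrene, washed, and refed with analogue for 72 h. They were then UV-irradiated and overlaid with XC cells (2 × 10^5) for 48 h, fixed and stained with crystal violet. Multinucleated cells were counted and EC50 was taken by linear regression versus untreated cultures.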

A short description of assay [4]: Inhibition of incorporation of labeled precursor into macromolecules of noninfected SC-1 cells with the compound at a concentration 100 uM determined against uridine. It counts as functional. A digest of the protocol: (§3)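 Noninfected SC-1 cells were incubated with analogue as in the cytotoxicity setup, and [3H]thymidine, [3H]uridine or [3H]leucine was added. After 4 h, wells were washed with ice-cold PBS and cells were lysed in 1% SDS, 0.01 M EDTA, 0.01 M Tris pH 7.7. Lysates were dried on glass-fiber filters, and label is expressed as percent of incorporation in untreated cells.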

Assay [5] in a line: Inhibition of incorporation of labeled precursor into macromolecules of noninfected SC-1 cells with the compound at a concentration 100 uM determined against leucine. It counts as functional. A digest of the protocol: as §3
Assay [6] is filed under the species Mus musculus. In words: Selectivity index which is the ratio of IC50 to EC50 of R-MuLV. The class given is functional.
A short description of assay [7]: Inhibition of incorporation of labeled precursor into macromolecules of noninfected SC-1 cells with the compound at a concentration 300 uM determined against thymidine. It counts as functional. A digest of the protocol:
as §1

Assay [8] in a line: Inhibition of incorporation of labeled precursor into macromolecules of noninfected SC-1 cells with the compound at a concentration 300 uM determined against leucine. It counts as functional. A digest of the protocol: as §1
A short description of assay [9]: Selectivity index is the ratio of IC50 to EC50 of F-MuLV. The class given is functional.
Assay [10] is described as follows: Inhibition of incorporation of labeled precursor into macromolecules of noninfected SC-1 cells with the compound at a concentration 100 uM determined against thymidine. The class given is functional. A digest of the protocol: as §3
The species named for assay [11] is Mus musculus. In words: Concentration that reduces Friend murine leukemia virus titer by 50%. The class given is functional, organism-based. A digest of the protocol: as §2
Assay [12] has as its system L1210. In words: Compound were evaluated for inhibition of macromolecular synthesis in murine leukemia L1210 cells at 4 hour against RNA. The class given is functional, Mus musculus. Details: scale not given: the % may be the effect or the level left.
A short description of assay [13]: Cytotoxicity was evaluated against low malignancy line at 500 ug/disk. It counts as functional. A digest of the protocol: (§4)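 Disk zone assay: analogue dilutions on 6.5 mm paper disks were placed on dishes with a 0.8% agar bottom layer and a 0.44% soft-agar top layer of tumor cells (≤1 × 10^5/plate) in Fishers-CMRL-1066 with 12% horse serum. Plates were incubated 6-10 days and the inhibition zone was measured by microscope; 200 zone units = 6 mm.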

The subject of assay [14] is L1210. In words: Compound were evaluated for inhibition of macromolecular synthesis in murine leukemia L1210 cells at 1 hour against Protein. The class given is functional, Mus musculus. Also on record: scale not given: the % may be the effect or the level left.
The test system of assay [15] is L1210. In words: Compounds were evaluated for inhibition of macromolecular synthesis in murine leukemia L1210 cells at 1 hour against DNA. Details: scale not given: the % may be the effect or the level left. It counts as functional, Mus musculus.
Assay [16] has as its system L1210. In words: Compound were evaluated for inhibition of macromolecular synthesis in murine leukemia L1210 cells at 4 hour against Protein. It counts as functional, Mus musculus. Details: scale not given: the % may be the effect or the level left.
The species entered for assay [17] is Homo sapiens. In words: Cytotoxicity was evaluated against PO1 human solid tumor at 500 ug/disk. It counts as functional. A digest of the protocol: as §4
The test system of assay [18] is L1210. In words: Cytotoxicity was evaluated against L1210 leukemia cell line at 500 ug/disk. The class given is functional, Mus musculus. A digest of the protocol: as §4
Assay [19] can be described thus: Cytotoxicity was evaluated against CO9 solid tumor of mouse at 500 ug/disk. It counts as functional. A digest of the protocol:
as §4

Assay [20] has as its system L1210. In words: Compound were evaluated for inhibition of macromolecular synthesis in murine leukemia L1210 cells at 4 hour against DNA. Also on record: scale not given: the % may be the effect or the level left. The class given is functional, Mus musculus.
Assay [21] concerns L1210. In words: Inhibitory activity against murine leukemia L1210 cells. The class given is functional, cell-based. To be noted: Mus musculus.
In assay [22] the test system is L1210. In words: Compounds were evaluated for inhibition of macromolecular synthesis in murine leukemia L1210 cells at 1 hour against RNA. It counts as functional, Mus musculus. Also on record: scale not given: the % may be the effect or the level left.
A short description of assay [23]: Cytotoxicity was evaluated against low malignancy line at 250 ug/disk. It counts as functional. A digest of the protocol: as §4
Assay [24] relates to L1210. In words: Compound was evaluated for inhibition of macromolecular synthesis in murine leukemia L1210 cells at 1 hour against DNA. The class given is functional, Mus musculus. Details: scale not given: the % may be the effect or the level left.
Assay [25] deals with L1210. In words: Compound was evaluated for inhibition of macromolecular synthesis in murine leukemia L1210 cells at 4 hour against Protein. Also on record: scale not given: the % may be the effect or the level left. The class given is functional, Mus musculus.
In assay [26] the test system is L1210. In words: Cytotoxicity was evaluated against L1210 leukemia cell line at 250 ug/disk. It counts as functional, Mus musculus. A digest of the protocol:
as §4

Assay [27] concerns L1210. In words: Compound was evaluated for inhibition of macromolecular synthesis in murine leukemia L1210 cells at 1 hour against Protein. Details: scale not given: the % may be the effect or the level left. The class given is functional, Mus musculus.
Assay [28] deals with PO3. In words: Cytotoxicity was evaluated against PO3 cell line at 250 ug/disk. The class given is functional, Mus musculus. A digest of the protocol:
as §4

The test system of assay [29] is L1210. In words: Compound was evaluated for inhibition of macromolecular synthesis in murine leukemia L1210 cells at 4 hour against DNA. The class given is functional, Mus musculus. Details: scale not given: the % may be the effect or the level left.
The subject of assay [30] is L1210. In words: Compound was evaluated for inhibition of macromolecular synthesis in murine leukemia L1210 cells at 1 hour against RNA. The class given is functional, Mus musculus. Also on record: scale not given: the % may be the effect or the level left.
Assay [31] is filed under the species Homo sapiens. In words: Cytotoxicity was evaluated against PO1 human solid tumor at 250 ug/disk. It counts as functional. A digest of the protocol:
as §4

Assay [32] concerns L1210. In words: Compound was evaluated for inhibition of macromolecular synthesis in murine leukemia L1210 cells at 4 hour against RNA. The class given is functional, Mus musculus. Details: scale not given: the % may be the effect or the level left.
For assay [33], the species on record is Homo sapiens. In words: Cytotoxicity was evaluated against C116 human solid tumor at 250 ug/disk. The class given is functional. A digest of the protocol: as §4
The species named for assay [34] is Mus musculus. In words: Cytotoxicity was evaluated against low malignancy line at 1000 ug/disk. The class given is functional. A digest of the protocol:
as §4

The subject of assay [35] is MC-38. In words: Cytotoxicity was evaluated against C38 solid tumor of mouse at 1000 ug/disk. The class given is functional. A digest of the protocol: as §4
For assay [36], the system named is L1210. In words: Cytotoxicity was evaluated against L1210 leukemia cell line at 1000 ug/disk. The class given is functional, Mus musculus. A digest of the protocol: as §4
For assay [37], the species on record is Homo sapiens. In words: Cytotoxicity was evaluated against C116 human solid tumor at 1000 ug/disk. It counts as functional. A digest of the protocol: as §4

As to `Nc1ncnc2c1ncn2C1C(O)C(O)C(CO)C1O` (configuration not stated), the Precursor inhibition came to 29% in assay [1]; 56% in assay [4]; 99% in assay [5]; 110% in assay [7]; 53% in [8]; 115% in assay [10]. This molecule also came in with a 50% inhibitory concentration (IC50) in [2] of 281 µM. Moreover, the concentration giving a half-maximal response (EC50) in [3] came to 25 µM; in assay [11], 67.3 µM. Besides, the values for the SI in [6] and in assay [9] were 9.1 and 3.4, respectively.
Take `Nc1ccn(C/C=C\CCl)c(=O)n1`: the Control in [12] is given as 100%; in assay [14], 100%; in assay [15] it was 80%; in assay [16], 100%; in assay [20], 67%; in [22], 100%. The Cytotoxicity was 450 in assay [13], 640 in assay [17], 640 in assay [18] and 410 in assay [19]. In assay [21], the midpoint of inhibition, the IC50, lay at 10 µM.
On to `Nc1ccn(C2C=CCO2)c(=O)n1` (configuration not stated), for which the Cytotoxicity in assay [23] worked out at 400; in assay [26], 500; in assay [28] it was 500; in [31] it was 600; in assay [33], 450. The Control in assay [24] came out at 85%; in assay [25], 50%; in assay [27], 100%; in assay [29] it was 55%; in assay [30] it was 100%; in assay [32] it was 85%. The molecule further showed an IC50 in assay [21] of 28 µM.
Take `Cc1cn(C2C=CCO2)c(=O)[nH]c1=O` (configuration not stated): the Cytotoxicity in assay [34] is reported as 500; in [35], 430; in [36], 410; in assay [37], 260. Further, the Control in [25] is on record as 90%; in assay [29] it was 10%; in assay [32], 50%. Moreover, the half-maximal inhibitory concentration (IC50) in assay [21] stood at 50 µM.

As a reminder, the IC50 is the concentration that inhibits the measured activity by half. By EC50 is commonly meant the concentration that produces a half-maximal response.
